Inhibition in vivo and Analgesic activity data for 2 compounds are collected here from ChEMBL document CHEMBL1123340, “Synthesis and analgesic evaluation of 4-(2-heptyloxy)-7-[(Z)-(3-hydroxycyclohexyl)]indole: a caveat on indole-phenol bioisosterism” (1986).

Common to all, as to format: functional
Assay [1] concerns Mus musculus. The experiment in a line: Inhibition of the Mouse PBQ Writhing at a dose of 20 mg/kg ip afer 20 min. The following applies: route intraperitoneal. In a few lines: (§1)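 Mouse phenylbenzoquinone (PBQ) writhing test. Test drug is given sc, ip or iv at the stated pretreatment time before PBQ injection. Mice are placed in individual observation boxes, and total writhes per group are counted over the following 15 min. Vehicle is emulphor/ethanol/saline (1:1:18), diluted from a 1:1 emulphor/ethanol stock, and vehicle-injected controls are run. Result is % inhibition of writhing versus vehicle controls.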
(In general: Writhing tests count abdominal constrictions after an irritant is injected.)

Assay [2] deals with Mus musculus. In words: Inhibition of the Mouse PBQ Writhing at a dose of 20 mg/kg iv afer 10 min. The essentials: as §1
In assay [3] the test system is Mus musculus. The experiment in a line: Inhibition of the Mouse PBQ Writhing at a dose of 20 mg/kg sc after 15 min. As to conditions: 0.25 h, route subcutaneous. In a few lines:
as §1

For assay [4], the system named is Mus musculus. The experiment in a line: Compound was tested at a dose of 20 mg/kg administered subcutaneously for a pretreatment time of 120 min for analgesic activity using phenylbenzoquinone (PBQ). The following applies: route subcutaneous. The essentials:
as §1

Assay [5] relates to Mus musculus. The experiment in a line: Inhibition of the Mouse PBQ Writhing at a dose of 20 mg/kg sc after 60 min. As to conditions: 1 h, route subcutaneous. In a few lines: as §1
For assay [6], the system named is Mus musculus. In words: Compound was tested at a dose of 20 mg/kg administered intraperitoneally for a pretreatment time of 60 min. As to conditions: route intraperitoneal. The essentials: as §1
For assay [7], the system named is Mus musculus. The experiment in a line: Compound was tested at a dose of 20 mg/kg administered intravenously for a pretreatment time of 10 min. As to conditions: route intravenous. In a few lines: as §1
The test system of assay [8] is Mus musculus. In words: Inhibition of the Mouse PBQ Writhing at a dose of 20 mg/kg iv afer 30 min. As to conditions: 0.5 h. The essentials:
as §1

Assay [9] deals with Mus musculus. In words: Inhibition of the Mouse PBQ Writhing at a dose of 20 mg/kg ip afer 60 min. The following applies: 1 h, route intraperitoneal. The essentials:
as §1

The subject of assay [10] is Mus musculus. The experiment in a line: Compound was tested at a dose of 20 mg/kg administered intraperitoneally for a pretreatment time of 20 min for analgesic activity using phenyl benzoquinone. As to conditions: route intraperitoneal. In a few lines:
as §1

The subject of assay [11] is Mus musculus. In words: Compound was tested at a dose of 20 mg/kg administered subcutaneously for a pretreatment time of 60 min for analgesic activity using phenylbenzoquinone (PBQ). As to conditions: route subcutaneous. In a few lines:
as §1

In assay [12] the test system is Mus musculus. The experiment in a line: Inhibition of the Mouse PBQ Writhing at a dose of 20 mg/kg sc after 120 min. As to conditions: 2 h, route subcutaneous. In a few lines:
as §1

For assay [13], the system named is Mus musculus. In words: Compound was tested at a dose of 20 mg/kg administered subcutaneously for a pretreatment time of 15 min for analgesic activity using phenylbenzoquinone (PBQ). As to conditions: route subcutaneous. In a few lines: as §1
For assay [14], the system named is Mus musculus. In words: Compound was tested at a dose of 5 mg/kg administered subcutaneously for a pretreatment time of 60 min for analgesic activity using phenylbenzoquinone (PBQ). The following applies: route subcutaneous. The essentials: as §1
For assay [15], the system named is Mus musculus. In words: Inhibition of the Mouse PBQ Writhing at a dose of 10 mg/kg sc after 60 min. The following applies: 1 h, route subcutaneous. In a few lines:
as §1

Assay [16] deals with Mus musculus. The experiment in a line: Inhibition of the Mouse PBQ Writhing at a dose of 5 mg/kg sc after 60 min. The following applies: 1 h, route subcutaneous. The essentials:
as §1

Assay [17] has as its system Mus musculus. In words: Compound was tested at a dose of 10 mg/kg administered subcutaneously for a pretreatment time of 60 min for analgesic activity using phenylbenzoquinone (PBQ). The following applies: route subcutaneous. In a few lines: as §1

As for `CCCCCC(C)Oc1ccc([C@H]2CCC[C@@H](O)C2)c2[nH]ccc12` (some centres undefined), the inhibition in vivo (as a rule, the relative decrease from the control value, in per cent) at 20 mg/kg is 10% in assay [1]; 20.3% in [2]; 21.6% in assay [3]; 0% in assay [5]; 0% in assay [8]; 0% in assay [9]. Further, the inhibition in vivo at 20 mg/kg in assay [12] turned out to be 0%. In addition, the Analgesic activity turned out to be 32.4 in assay [4]; 29.2 in assay [6]; 24.8 in assay [7]; 24.4 in assay [10]; 27.2 in assay [11]; 16.7 in assay [13].
For `CCCCCC(C)Oc1ccc([C@H]2CCC[C@@H](O)C2)c(O)c1` (some centres undefined), the Analgesic activity in assay [14] worked out at 23.8; in assay [11] it was 2.9; in assay [17], 15.3. This compound also displayed an inhibition in vivo at 10 mg/kg in assay [15] of 54.5%. Further, in assay [5], the inhibition in vivo at 20 mg/kg was 91.4%. In addition, in assay [16], the inhibition in vivo at 5 mg/kg stood at 29.2%.
